Molecules are shown by their SMILES. Values after ≈ are worked out from the molar mass of the structure shown. Bounds are passed on as bounds.

For the experiment, the system named is HSC-2. As to the kind of experiment: Cytotoxicity against human HSC2 cells after 24 hrs by MTT assay. The experiment is classed as functional. The conditions noted are these: HSC-2, 24 h, read-out: LD50 (the source's name). Put shortly: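 HSC-2 oral squamous carcinoma cells grown as monolayers in DMEM with 10% heat-inactivated FBS, 37 °C, 5% CO2. Seeded at 6 × 10^3 cells/well, incubated 24 h, washed, then exposed to compounds for 24 h. MTT (0.2 mg/mL) for 4 h, DMSO lysis, absorbance at 540 nm. LD50 (50% reduction in viable cells) read from dose-response curve.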
(In general: Tetrazolium dyes change colour on reduction, which living cells bring about.)
As for `C[C@@H]1C(=O)O[C@H]2C[C@H]3[C@@H]4CC=C5C[C@@H](O[C@@H]6O[C@H](CO)[C@H](O[C@@H]7O[C@H](CO)[C@@H](O)[C@H](O[C@@H]8OC[C@@H](O)[C@H](O)[C@H]8O)[C@H]7O[C@@H]7O[C@H](CO)[C@@H](O)[C@H](O[C@@H]8O[C@H](CO)[C@@H](O)[C@H](O)[C@H]8O)[C@H]7O)[C@H](O)[C@H]6O)[C@H](O)C[C@]5(C)[C@H]4CC[C@]3(C)[C@H]21`, the CC50 is above 300 µg/mL.
`COc1cccc2c1C(=O)c1c(O)c3c(c(O)c1C2=O)C[C@@](O)(C(=O)CO)C[C@@H]3O[C@H]1C[C@H](N)[C@H](O)[C@H](C)O1` [DOXORUBICIN]: the CC50 came out at 2.5 µg/mL (≈ 4.6 µM).
For `CC1=C(CC[C@@H](C)CO[C@@H]2O[C@H](CO)[C@@H](O)[C@H](O)[C@H]2O)O[C@H]2C[C@H]3[C@@H]4CC=C5C[C@@H](O[C@@H]6O[C@H](CO)[C@H](O[C@@H]7O[C@H](CO)[C@@H](O)[C@H](O[C@@H]8OC[C@@H](O)[C@H](O)[C@H]8O)[C@H]7O[C@@H]7O[C@H](CO)[C@@H](O)[C@H](O[C@@H]8O[C@H](CO)[C@@H](O)[C@H](O)[C@H]8O)[C@H]7O)[C@H](O)[C@H]6O)[C@H](O)C[C@]5(C)[C@H]4CC[C@]3(C)[C@@H]12` the value was above 300 µg/mL.
For `C/C(C(=O)CC[C@@H](C)CO[C@@H]1O[C@H](CO)[C@@H](O)[C@H](O)[C@H]1O)=C1/C(=O)C[C@H]2[C@@H]3CC=C4C[C@@H](O[C@@H]5O[C@H](CO)[C@H](O[C@@H]6O[C@H](CO)[C@@H](O)[C@H](O[C@@H]7OC[C@@H](O)[C@H](O)[C@H]7O)[C@H]6O[C@@H]6O[C@H](CO)[C@@H](O)[C@H](O)[C@H]6O)[C@H](O)[C@H]5O)[C@H](O)C[C@]4(C)[C@H]3CC[C@]12C` the value was above 300 µg/mL; for `C[C@@H]1CC[C@@]2(OC1)O[C@H]1C[C@H]3[C@@H]4CC=C5C[C@@H](O[C@@H]6O[C@H](CO)[C@H](O[C@@H]7O[C@H](CO)[C@@H](O)[C@H](O[C@@H]8OC[C@@H](O)[C@H](O)[C@H]8O)[C@H]7O[C@@H]7O[C@H](CO)[C@@H](O)[C@H](O[C@@H]8O[C@H](CO)[C@@H](O)[C@H](O)[C@H]8O)[C@H]7O)[C@H](O)[C@H]6O)[C@H](O)C[C@]5(C)[C@H]4CC[C@]3(C)[C@H]1[C@@H]2C`, 2.7 µg/mL (≈ 2.23 µM); for `CC(=O)C1=CC[C@H]2[C@@H]3CC=C4C[C@@H](O[C@@H]5O[C@H](CO)[C@H](O[C@@H]6O[C@H](CO)[C@@H](O)[C@H](O[C@@H]7OC[C@@H](O)[C@H](O)[C@H]7O)[C@H]6O[C@@H]6O[C@H](CO)[C@@H](O)[C@H](O[C@@H]7O[C@H](CO)[C@@H](O)[C@H](O)[C@H]7O)[C@H]6O)[C@H](O)[C@H]5O)[C@H](O)C[C@]4(C)[C@H]3CC[C@]12C`, 192 µg/mL (≈ 173 µM).
`C[C@@H]1CC[C@@]2(OC1)O[C@H]1C[C@H]3[C@@H]4CC=C5C[C@@H](O[C@@H]6O[C@H](CO)[C@H](O[C@@H]7O[C@H](CO)[C@@H](O)[C@H](O[C@@H]8OC[C@@H](O)[C@H](O)[C@H]8O)[C@H]7O[C@@H]7O[C@H](CO)[C@@H](O)[C@H](O[C@@H]8O[C@H](CO)[C@@H](O)[C@H](O)[C@H]8O)[C@H]7O)[C@H](O)[C@H]6O)[C@H](O)C[C@]5(C)[C@H]4CC[C@]3(C)[C@@]1(O)[C@@H]2C`: the CC50 worked out at 4.4 µg/mL (≈ 3.59 µM).
With `C[C@H]1CO[C@]2(C[C@@H]1O[C@@H]1O[C@H](CO)[C@@H](O)[C@H](O)[C@H]1O)O[C@H]1C[C@H]3[C@@H]4CC=C5C[C@@H](O[C@@H]6O[C@H](CO)[C@H](O[C@@H]7O[C@H](CO)[C@@H](O)[C@H](O[C@@H]8OC[C@@H](O)[C@H](O)[C@H]8O)[C@H]7O[C@@H]7O[C@H](CO)[C@@H](O)[C@H](O[C@@H]8O[C@H](CO)[C@@H](O)[C@H](O)[C@H]8O)[C@H]7O)[C@H](O)[C@H]6O)[C@H](O)C[C@]5(C)[C@H]4CC[C@]3(C)[C@H]1[C@@H]2C`, the CC50 is above 300 µg/mL.
With `CO[C@]1(CC[C@@H](C)CO[C@@H]2O[C@H](CO)[C@@H](O)[C@H](O)[C@H]2O)O[C@H]2C[C@H]3[C@@H]4CC=C5C[C@@H](O[C@@H]6O[C@H](CO)[C@H](O[C@@H]7O[C@H](CO)[C@@H](O)[C@H](O[C@@H]8OC[C@@H](O)[C@H](O)[C@H]8O)[C@H]7O[C@@H]7O[C@H](CO)[C@@H](O)[C@H](O[C@@H]8O[C@H](CO)[C@@H](O)[C@H](O)[C@H]8O)[C@H]7O)[C@H](O)[C@H]6O)[C@H](O)C[C@]5(C)[C@H]4CC[C@]3(C)[C@H]2[C@@H]1C`, the CC50 was found to be 6.1 µg/mL (≈ 4.34 µM).
Take `C/C(C(=O)CC[C@@H](C)CO[C@@H]1O[C@H](CO)[C@@H](O)[C@H](O)[C@H]1O)=C1/C(=O)C[C@H]2[C@@H]3CC=C4C[C@@H](O[C@@H]5O[C@H](CO)[C@H](O[C@@H]6O[C@H](CO)[C@@H](O)[C@H](O[C@@H]7OC[C@@H](O)[C@H](O)[C@H]7O)[C@H]6O[C@@H]6O[C@H](CO)[C@@H](O)[C@H](O[C@@H]7O[C@H](CO)[C@@H](O)[C@H](O)[C@H]7O)[C@H]6O)[C@H](O)[C@H]5O)[C@H](O)C[C@]4(C)[C@H]3CC[C@]12C`: the CC50 was 281 µg/mL (≈ 203 µM).
Consider `CC(=O)[C@H]1[C@@H](OC(=O)CC[C@@H](C)CO[C@@H]2O[C@H](CO)[C@@H](O)[C@H](O)[C@H]2O)C[C@H]2[C@@H]3CC=C4C[C@@H](O[C@@H]5O[C@H](CO)[C@H](O[C@@H]6O[C@H](CO)[C@@H](O)[C@H](O[C@@H]7OC[C@@H](O)[C@H](O)[C@H]7O)[C@H]6O[C@@H]6O[C@H](CO)[C@@H](O)[C@H](O[C@@H]7O[C@H](CO)[C@@H](O)[C@H](O)[C@H]7O)[C@H]6O)[C@H](O)[C@H]5O)[C@H](O)C[C@]4(C)[C@H]3CC[C@@]21C`, for which the CC50 is above 300 µg/mL.
